Source: the RNAGym collection of RNA variant scans (doi:10.1126/science.aae0568)
Variants at the floor of the assay were thinned out.

B1: tRNA (parent)
chain: GUUCCGUUGGCGUAAUGGUAACGCGUCUCCCUCCUAAGGAGAAGACUGCGGGUUCGAGUCCCGUACGGAACG

Variants of: B1
Assay: yeast fitness relative to wild type (ratio to wild type); higher = fitter; tRNA-Arg(CCU), competitive growth, 37 C, YPD
Summary of the method: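 Gene amplicons from the start population and from each of six end populations were read by 100-nucleotide paired-end sequencing. Those end populations came from pooled Saccharomyces cerevisiae strains carrying tRNA-Arg(CCU) gene variants at the native locus, competed in YPD at 37°C for 24 hours. Fitness relative to wild type was worked out from changes in genotype frequencies. Genotypes needed ≥ 100 starting reads, and estimates < 0.5 were set to 0.5.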

Variant | yeast fitness
G10C A14C A21U C31U | 0.773
G10A U32C A57G | ≤ 0.5
G10C A36G G41A | ≤ 0.5
G10C A42G | 0.57
G10C A14C C60A | ≤ 0.5
G10A U32C | 0.786
G10A U32A | 0.601
G10A C60G A69G | 0.616
G10A C66A G67C | ≤ 0.5
G10A G12A C34U A45U C49G | ≤ 0.5
G10C A45G C61A A70G | ≤ 0.5
G10A G50A G51A | ≤ 0.5
G10A U13A | 0.684
G10A G17A C29A C34G A43C C60G | ≤ 0.5
G10A G38C G50A A69G | ≤ 0.5
G10A G23C A45G A65U | ≤ 0.5
G10A G17A U19A C29U C66U | ≤ 0.5
G10C A15G C27G | 0.695
G10A G38C G67U | ≤ 0.5
G10C A45U C49G | 0.583
G10C A36C C55G | ≤ 0.5
G10A G51A C66U | ≤ 0.5
G10A U64A | 0.73
G10C A42C A43G | ≤ 0.5

Variant | yeast fitness
G10C A43C C49U | ≤ 0.5
G10C A14U U19A C22U C62A | ≤ 0.5
G10A C62U G67C | 0.636
G10C A36U A69U | ≤ 0.5
G10A G56A A69U | 0.601
G10C A15G G18A U35A G44A | ≤ 0.5
G10C A43G | 0.739
G10A U13C C31G A57C | 0.587
G10A U19C G48A C49G | 0.56
G10C A14U | 0.546
G10C A14G | 0.569
G10C A40G | 0.588
G10C A45U | 0.778
G10A U47G A65C | ≤ 0.5
G10C A36U U64C C66U A70C | ≤ 0.5
G10C A57G A69U | 0.559
G10C A43U C46G | ≤ 0.5
G10A U13A C30U C55G G58C | ≤ 0.5
G10A C62U C66U | 0.617
G10A U19A | 0.729
G10C A14U G51A C62U | ≤ 0.5
G10A U13A A14C A40C C62G | ≤ 0.5
G10A U28A A42U | ≤ 0.5
G10A U59C | 0.721

Variant | yeast fitness
G10C A37G | 0.656
G10C A14C C62U | 0.537
G10A U35A G63C | ≤ 0.5
G10A G17A C61A C62U A65U A69C | ≤ 0.5
G10A G17C C30G C33G | 0.578
G10A G12A G17U U28C U54C | ≤ 0.5
G10A G50A U59A C61A | ≤ 0.5
G10C A37U G52A C66U | ≤ 0.5
G10C A21G G56U C66A | 0.727
G10A U28A U59A | ≤ 0.5
G10C | 0.661
G10A G44A C66U | 0.534
G10C A57C | ≤ 0.5
G10A G17C C30G C33G A45U G52A A70U | ≤ 0.5
G10A G58A | 0.767
G10C A37C C60G | ≤ 0.5
G10A G39C A70G | 0.589
G10A U16A U28C A42C C66U | ≤ 0.5
G10A G17C C30G C33G C61A A69U | 0.581
G10A U32A C49U | 0.577
G10C A21G C29A A43U C55A | 0.651
G10A G17A U28C C31G G67C | ≤ 0.5
G10C A15U C29G C46U G51C C61G | ≤ 0.5
G10C A36G C49U | 0.551

Variant | yeast fitness
G10C A20U C27U C29U A40U C66U | ≤ 0.5
G10C A20U A42G C60G | ≤ 0.5
G10A U35G A37U | 0.551
G10A G17A C30G G67U | ≤ 0.5
G10C A14C G58A | ≤ 0.5
G10A U13A C24U A45C A65G C66G | ≤ 0.5
G10C A20G | 0.775
G10C A21C C30U G41C | ≤ 0.5
G10A G12C C31U | 0.62
G10C A65C | 0.76
G10C A65G | 0.719
G10A U53C | 0.608
G10C A21G C55G A57G C60A | ≤ 0.5
G10A U35G A43G C46U | 0.587
G10A G23C C29U A36C C49G A70C | 0.553
G10A G39A A65C C66G | 0.556
G10A U54G | ≤ 0.5
G10A G41A C49U U53A | ≤ 0.5
G10A G17A C30G U35A G50A | 0.626
G10A G12A G52A C66U | ≤ 0.5
G10A C61A A69C A70C | ≤ 0.5
G10C A14C C61A G67A A69C | ≤ 0.5
G10A G41A A42C G50C A70G | 0.533
G10C A14G U26A C49U A65U | ≤ 0.5

Variant | yeast fitness
G10A C60G G67A | ≤ 0.5
G10A U13A G67C | ≤ 0.5
G10A G17C A69U | ≤ 0.5
G10C A14C G23U C31A C33G | 0.512
G10C A14C C27A C29G A57C A65U | ≤ 0.5
G10C A15G U35A G44A A69C | ≤ 0.5
G10A G12A U16A G18A A45U | ≤ 0.5
G10C A36U C60G | ≤ 0.5
G10A G44A U54C G67C | ≤ 0.5
G10C A21C C30G U32C C60U G67C | 0.54
G10A U16A A65U | 0.575
G10A G17C C30G C33G G68C | ≤ 0.5
G10A U16A G48A A65U | ≤ 0.5
G10A G25U A36U A43G C60U | ≤ 0.5
G10C A20G A43G C46U | ≤ 0.5
G10A G41A C49U U53A C66G | 0.537
G10C A42U C61U C62U | ≤ 0.5
G10C A15C C24U U54C C60A C62A | 0.585
G10A G38A A45G A70G | ≤ 0.5
G10A G38U G67C | ≤ 0.5
G10A G38U G67U | ≤ 0.5
G10A G17C C31U G44A C46A | ≤ 0.5
G10C A20G C24U G38C U53G | ≤ 0.5
G10A U19A A40C A42C G68C | 0.582

Variant | yeast fitness
G10C A36U A42G G56A U59G | ≤ 0.5
G10A G52C | 0.528
G10A G52A | 0.53
G10C A36U U53A C60A | 0.548
G10C A15U C29G C46U G51C A65G | ≤ 0.5
G10C A14C C61U | ≤ 0.5
G10C A36C | 0.712
G10C A21C C66G | ≤ 0.5
G10C A36C G48A C62U | 0.555
G10A U26C G56A | 0.542
G10C A14U C62U | 0.51
G10C A14U C66U | ≤ 0.5
G10C A45U C61G | ≤ 0.5
G10A U54C G68A A70G | ≤ 0.5
G10A U16C U35C A40U | ≤ 0.5
G10C A57C U64A | ≤ 0.5
G10A G25A C62U | ≤ 0.5
G10A G17A U19A C29U C34G | ≤ 0.5
G10A G50A U59A C61A C66G | 0.606
G10C A14U U19A C22U A36G | ≤ 0.5
G10C A20G C24U G38C G56C | 0.561
G10A C55U | 0.559
G10A C55G | 0.605
G10C A15U C33A A36U C62U | ≤ 0.5

Variant | yeast fitness
G10A G68A A70G | 0.596
G10A U26A A43G A70U | ≤ 0.5
G10A U13G C27U C46G A69C | 0.506
G10C A21G | 0.633
G10C A21C C22G A36G A57C | ≤ 0.5
G10A G23C C29U A36C | 0.532
G10A G25C | 0.656
G10C A37U G52A | ≤ 0.5
G10C A37G C49U G52A C55G C66A | ≤ 0.5
G10A U26C A36G G56A | ≤ 0.5
G10A G58C A70U | 0.701
G10C A14U U32C C62U | ≤ 0.5
G10A U26C C29G C31U | ≤ 0.5
G10A G17A A36G G38C A45U C46U G67U | ≤ 0.5
G10A G48A C55A | ≤ 0.5
G10A U13A C29U C49G | ≤ 0.5
G10C A45U G48C | 0.53
G10A U26C | 0.736
G10A U26G | 0.681
G10A U26A | 0.731
G10A G58C A65U | ≤ 0.5
G10A U26A C66U | 0.537
G10A U19A C46A | 0.542
